Compounds with a hit are over-represented: about 4.5% of the library has one in this group of screens.
OX1R antag-1: OX1R (HCRTR1) antagonists, primary screen, fluorescence, CHO/OX1R cells, Fluo-8 calcium, orexin A; inhibition, % at 5 µM; Fluo-8 calcium fluorescence; Orexin/Hypocretin receptor type 1 (Homo sapiens), O43613; actives 0.43% (n = 330,000);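 active = inhibition above its plate's threshold, mean inhibition of all tested compounds on the plate plus 3 SD, cut at about 37% in these data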;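 note: 0% = orexin A challenge wells and 100% = SB-334867-A antagonist wells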
Target sequence (O43613 whole entry, looked up): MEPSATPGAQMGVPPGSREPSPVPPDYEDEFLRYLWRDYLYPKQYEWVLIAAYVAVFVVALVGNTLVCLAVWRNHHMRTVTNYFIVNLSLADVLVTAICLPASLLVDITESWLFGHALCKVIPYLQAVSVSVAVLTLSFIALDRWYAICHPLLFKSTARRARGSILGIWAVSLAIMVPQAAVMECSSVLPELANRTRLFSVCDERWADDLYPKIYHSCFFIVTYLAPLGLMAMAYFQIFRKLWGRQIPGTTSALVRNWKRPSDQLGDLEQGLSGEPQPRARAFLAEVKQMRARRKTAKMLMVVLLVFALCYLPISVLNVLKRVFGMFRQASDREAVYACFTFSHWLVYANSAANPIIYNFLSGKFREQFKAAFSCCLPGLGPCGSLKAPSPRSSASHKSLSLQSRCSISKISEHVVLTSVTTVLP
OX1R antag-2: antagonists of human orexin 1 receptor (OX1R); OX1R-expressing cells, FRET antagonist read-out; actives 1.8% (n = 330,000); inhibition, % at 6.6 µM; AID 485270, 2010; Orexin/Hypocretin receptor type 1 (Homo sapiens), O43613; in the data active = inhibition mostly above about 38%, no sharp cut-off; inactive = mostly below about 40%;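 note: 0% = agonist challenge alone and 100% = reference antagonist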
CHO parental Ca: ATP-evoked calcium signal inhibitors, parental CHO, primary screen, counter-screen for OX1R antagonist project, cell-based, fluorescence, Fluo-8 calcium dye; inhibition, % at 5.6 µM; actives 0.63% (n = 330,000); parental CHO-K1, ATP-induced calcium, Fluo-8 fluorescence;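 active = inhibition above that plate's mean sample inhibition plus 3 SD, cut at about 26% in these data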;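 note: 0% = ATP-challenged DMSO wells and 100% = DMSO wells without ATP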
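Material: Parental CHO cells | Reagent: ATP | Compound dosing: Single nominal dose of 5.6 µM per compound | Detection: Intracellular calcium via Fluo-8 no-wash fluorescent dye | Read-out: % inhibition of ATP-induced calcium mobilization | Benchmarks: Low control ATP plus DMSO, high control DMSO only | Replicates: Singlicate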
TAAR1 antag: human TAAR1 antagonists, primary screen, Fluo-8 calcium fluorescence, CHO RD-HGA16 cells | actives 1.5% (n = 360,000) | inhibition, % at 3 µM | antagonist | AID 624466, 2012 | Trace amine-associated receptor 1 (Homo sapiens), Q96RJ0;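 active = inhibition above a per-plate cutoff, the mean inhibition of test compounds on that plate plus 3 SD, cut at about 49% in these data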;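 note: 0% = DMSO plus EC80 beta-PEA response and 100% = DMSO alone without agonist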
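System: RD-HGA16 CHO cells with stable hTAAR1 and Gα16 | Probe or stimulus: EC80 β-phenethylamine stimulus | Dosing: 3 µM, single point | Times: Dye loading 75 min at 37 °C, then 30 min room temperature | Measured by: Fluo-8 calcium-sensitive fluorescence | Read-out basis: % inhibition of agonist calcium response | Replicates: n of 1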
GPR7 antag: GPR7 receptor antagonists, primary screen, cell-based, fluorescence, single concentration. Neuropeptides B/W receptor type 1 (Homo sapiens), P48145. GPR7-expressing cells, fluorescence antagonist assay. inhibition, % at 4.4 µM. actives 1.1% (n = 290,000); in the data active = inhibition above about 16%, passing the limit was not always enough;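 note: cells stimulated with the agonist NPW; 0% = agonist with vehicle and 100% = vehicle without agonist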
Target sequence (P48145 whole entry, looked up): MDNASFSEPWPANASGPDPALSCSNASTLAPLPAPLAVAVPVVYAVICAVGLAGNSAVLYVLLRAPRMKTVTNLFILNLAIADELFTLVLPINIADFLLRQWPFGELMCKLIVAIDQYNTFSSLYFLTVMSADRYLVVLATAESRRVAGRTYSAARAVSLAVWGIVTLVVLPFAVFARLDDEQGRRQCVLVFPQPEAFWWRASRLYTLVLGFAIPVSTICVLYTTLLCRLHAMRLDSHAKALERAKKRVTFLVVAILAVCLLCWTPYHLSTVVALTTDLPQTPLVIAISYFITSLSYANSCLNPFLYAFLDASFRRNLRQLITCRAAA
TAAR1 agonist: human TAAR1 agonists, primary screen, Fluo-8 calcium fluorescence, CHO RD-HGA16 cells | Trace amine-associated receptor 1 (Homo sapiens), Q96RJ0 | actives 0.99% (n = 360,000) | vehicle wells 0%, saturating PEA agonist 100% | activation, % at 3 µM;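 active = activation above the mean activation of all test compounds in the run plus 3 SD, cut at about 38% in these data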
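System: CHO-derived RD-HGA16 cells with stable Gα16 and human TAAR1. Times: 17-24 h plating, Fluo-8 75 min 37 °C, 30 min RT. Measured by: calcium-sensitive Fluo-8 signal, excitation 470-495, emission 515-575 nm. Read-out basis: % activation relative to PEA EC100 response. Control set: DMSO and PEA EC100. Repeats: no replicates (n 1).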
TAAR1 ag conf: human TAAR1 agonists, retest of hits, confirmation, Fluo-8 calcium fluorescence, CHO RD-HGA16 cells | scaled: DMSO 0%, maximal phenethylamine 100% | AID 651783, 2012 | shares compounds with TAAR1 agonist | activation, % at 3 µM | actives 82% (n = 2,400);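 active = activation above a cutoff set at the run's mean compound activation plus 3 SD, cut at about 39% in these data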
Ga16 nonsel ag: nonselective calcium mobilization agonists, CHO-Ga16 cells, counter-screen for hTAAR1 agonist project, cell-based, fluorescence, CHO-Ga16 parental line; shares compounds with TAAR1 agonist; Fluo-8 calcium fluorescence; normalized to maximal ATP response, DMSO zero; activation, % at 3 µM; actives 50% (n = 2,400);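 active = activation above the run cutoff, the mean activation over all tested wells plus 3 SD, cut at about 12% in these data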;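 note: 0% = DMSO wells and 100% = maximal ATP response on the peak over basal ratio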
TAAR1 desensitize: TAAR1 desensitization by agonist hits, confirmation, counter-screen for TAAR1 agonist project, cell-based, fluorescence, tachyphylaxis. inhibition, % at 3 µM. AID 651951, 2012. actives 46% (n = 2,400). shares compounds with TAAR1 agonist. CHO RD-HGA16 hTAAR1, Fluo-8 calcium, beta-PEA response inhibition;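 active = inhibition above the run cutoff, the mean inhibition of all test compounds plus 3 SD, cut at about 49% in these data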;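 note: beta-PEA stimulus applied at its EC80; loss of beta-PEA calcium signal after compound pretreatment read as receptor desensitization; 0% = DMSO with beta-PEA at EC80 and 100% = DMSO alone without agonist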
Ga16 antag count: inhibition of ATP-evoked calcium response in CHO-Ga16 cells, counter-screen for TAAR1 agonist project, cell-based, fluorescence; CHO-Ga16 ATP-induced calcium, Fluo-8 fluorescence; actives 39% (n = 2,400); inhibition, % at 3 µM; shares compounds with TAAR1 agonist;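 active = inhibition above the plate's mean compound inhibition plus 3 SD, computed per plate, cut at about 22% in these data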;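 note: 0% = EC80 ATP with DMSO and 100% = DMSO wells without ATP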
* marks the source's active call; other numbers are inactive results; . = not tested or not shown; + = active, no number.

SMILES	OX1R antag-1	OX1R antag-2	CHO parental Ca	TAAR1 antag	GPR7 antag	TAAR1 agonist	TAAR1 ag conf	Ga16 nonsel ag	TAAR1 desensitize	Ga16 antag count
O=C(Nc1ccc(Cl)c(Cl)c1)c1ccccc1	8	33	-7	22	.	27	.	.	.	.
COc1ccc(Cl)cc1N(CC(=O)NC1CC1)S(=O)(=O)c1ccc(C)c([N+](=O)[O-])c1	-25	17	8	16	0	10	.	.	.	.
CN1CCCCC(NC(=O)c2cccc(F)c2)C1=O (stereo not drawn)	.	.	.	3	.	1	.	.	.	.
CCOc1ccc(S(=O)(=O)Nc2cccc(C(=O)NCC(c3ccccc3)N(C)C)c2)cc1 (stereo not drawn)	-23	27	-10	28	.	58*	32	23*	15	26*
O=C1c2cc(Br)ccc2OC2C=CC=CC12 (stereo not drawn)	-14	7	0	-11	.	3	.	.	.	.
Cc1ccc2c(c1)C(=O)N(CCCCO)C2=O	-10	15	1	0	8	11	.	.	.	.
O=c1cc(CSc2nnc(Nc3ccccc3)s2)nc2sccn12	-5	17	-5	18	-16	9	.	.	.	.
Cc1ccsc1/C=N/NC(=O)Cn1nc(C)c([N+](=O)[O-])c1C	-28	5	-15	-6	-7	45*	72*	0	55*	6
CS(=O)(=O)c1ncc(Cl)c(C(=O)Nc2ccc(N3CCOCC3)cc2)n1	11	58	16	.	1	.	.	.	.	.
O=C(NCCc1ccc(O)cc1)c1[nH]c(C(F)(F)F)nc1-c1ccccc1	.	.	.	69*	.	92*	94*	8	90*	10
CCOC(=O)N1CCN(C(=O)C[C@H]2C[C@@]3(C(=O)OC)C(=C[C@H](COCc4ccccc4)O[C@@H]3C)N(Cc3ccc4c(c3)OCO4)C2=O)CC1	.	.	.	-10	.	-2	.	.	.	.
CC(C)[C@H](NC(=O)c1nn(Cc2ccccc2)c(=O)c2ccccc12)C(=O)O	2	4	-3	-30	-8	0	.	.	.	.
COc1cc(C=NNC(=O)Cn2nc(C)cc2C)ccc1OC(=O)C1CC1	-4	9	-8	-2	.	+	2	2	5	1
O=c1oc2c(O)cccc2cc1-c1nc2ccccc2[nH]1	.	.	.	9	-9	83*	93*	90*	46	29*
Nc1nc(CN2CCN(c3ccccc3)CC2)nc(N2CCCc3ccccc32)n1	-31	10	-17	-2	-15	14	.	.	.	.
CCN1CCN(c2cc(SC(C)C)nc(-c3ccc(OC)cc3)n2)CC1	.	.	.	-17	-7	46*	74*	19*	29	5
COc1ccc(OC)c(CN2C(=O)CSCC2(C)C(=O)NC(C)C)c1 (stereo not drawn)	.	.	.	14	.	0	.	.	.	.
Cn1c(N)c(C(=O)COC(=O)Cc2ccc(F)cc2)c(=O)n(C)c1=O	.	.	.	-7	.	3	.	.	.	.
Cc1nnn(-c2nonc2N)c1C(=O)NNC(=O)c1ccc(Cl)c(Cl)c1	-15	5	-14	9	-2	55*	72*	6	21	8
O=C(NCCc1ccccc1)c1[nH]c(C(F)(F)F)nc1-c1ccccc1	.	.	.	47	.	69*	80*	10	58*	11
CCOC(=O)CCCCCC(=O)Nc1ccc2c(c1)C(=O)N([C@@H](C)CO)C[C@@H](C)[C@H](CN(C)C(=O)Nc1ccccc1)OCCCC[C@H](C)O2	.	.	.	-17	.	-2	.	.	.	.
O=C(NN1C(=O)C2C(c3ccccc3)C=CC(c3ccccc3)C2C1=O)c1ccncc1 (stereo not drawn)	9	11	-4	24	-3	47*	18	16*	17	9
C=CC[C@@H](CC(=O)N(CCO)Cc1ccccc1)C(=O)NC[C@H](OC(=O)[C@@H](CC=C)CC(=O)OC(C)(C)C)c1ccccc1	0	11	-20	71*	.	63*	69*	21*	63*	30*
Cn1c(SCC2CCCO2)nnc1-c1ccncc1 (stereo not drawn)	-6	-8	-9	-14	-14	4	.	.	.	.
O=C1NC(=S)SC1=Cc1ccc2c(c1)OCO2	.	.	.	-10	.	2	.	.	.	.
SMILES	OX1R antag-1	OX1R antag-2	CHO parental Ca	TAAR1 antag	GPR7 antag	TAAR1 agonist	TAAR1 ag conf	Ga16 nonsel ag	TAAR1 desensitize	Ga16 antag count
NC(Cc1ccc(F)cc1)c1csc(NC(=O)NC(c2ccccc2)c2ccccc2)n1 (stereo not drawn)	.	.	.	68*	.	56*	25	23*	35	45*
N#C/C(=C/c1cn[nH]c1-c1cccc(Br)c1)C(=O)O	-11	16	7	-2	-12	71*	112*	52*	25	4
CCN(C(=O)COC(=O)Cc1ccc(F)cc1)c1c(N)n(Cc2ccccc2)c(=O)[nH]c1=O	-17	7	-15	13	.	5	.	.	.	.
O=C(C(=O)N1CCc2ccccc2C1)c1cn(CC(=O)N2CCCC2)c2ccccc12	-10	16	-21	0	-12	50*	50*	3	10	11
O=C(NCCc1cccs1)C1CC(c2cccc(F)c2)=NO1 (stereo not drawn)	-12	19	3	85*	.	59*	73*	5	94*	4
COc1ccc(CN2C[C@H](COCc3ccccc3)Oc3cccc(Oc4ccc(C(C)C)cc4)c3S2(=O)=O)cc1	.	.	.	32	.	3	.	.	.	.
Cn1c(=O)c2cc(NC(=O)NCCc3cccs3)ccc2n1Cc1ccccc1	.	.	.	21	.	6	.	.	.	.

Assay outcomes: PubChem, The Scripps Research Institute Molecular Screening Center
